Key:
[1] = target: T1, Serine/threonine-protein kinase Chk1 (Homo sapiens) (UniProt O14757); experiment: Inhibition of CHK1 assessed as residual enzyme activity at 10 uM relative to untreated control
T1 sequence (whole entry): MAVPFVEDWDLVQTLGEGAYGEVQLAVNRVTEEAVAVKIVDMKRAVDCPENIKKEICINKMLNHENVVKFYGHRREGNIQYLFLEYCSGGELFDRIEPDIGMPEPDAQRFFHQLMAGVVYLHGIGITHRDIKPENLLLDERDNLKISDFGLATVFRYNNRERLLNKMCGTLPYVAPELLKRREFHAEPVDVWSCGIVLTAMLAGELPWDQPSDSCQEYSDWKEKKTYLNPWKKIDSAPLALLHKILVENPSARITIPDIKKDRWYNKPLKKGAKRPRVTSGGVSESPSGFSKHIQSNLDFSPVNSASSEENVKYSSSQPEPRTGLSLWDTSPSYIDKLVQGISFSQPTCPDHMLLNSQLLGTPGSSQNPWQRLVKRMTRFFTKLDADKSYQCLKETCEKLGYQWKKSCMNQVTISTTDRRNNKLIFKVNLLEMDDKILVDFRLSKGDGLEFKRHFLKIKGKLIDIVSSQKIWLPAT
Procedure, shortened: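 Kinases of human origin, except CK1δ, which is rat. Run in 50 mM Tris/HCl pH 7.5, 0.1 mM EGTA, 0.1% 2-mercaptoethanol and 10 mM Mg acetate, with [γ-33P]ATP at 20 µM, 30 min at 21 °C. Acid-stopped and captured on P81 filters. Compound tested at 10 µM; residual % of uninhibited control, duplicate determinations.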

[2] = target: Protein kinase C alpha type (Homo sapiens) (UniProt P17252); experiment: Inhibition of PKCalpha assessed as residual enzyme activity at 10 uM relative to untreated control
Procedure, shortened: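 Histone H1 (0.1 mg/mL) as substrate, 20 µM [γ-33P]ATP, 10 mM Mg acetate. Run 30 min at 21 °C with 10 µM compound. Radiolabel captured on P81 filters. Expressed as % of uninhibited control, duplicates.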

[3] = Inhibition of PHK assessed as residual enzyme activity at 10 uM relative to untreated control
[4] = target: Ribosomal protein S6 kinase alpha-3 (Homo sapiens) (UniProt P51812); experiment: Inhibition of RSK2 assessed as residual enzyme activity at 10 uM relative to untreated control
[5] = target: Serine/threonine-protein kinase N2 (Homo sapiens) (UniProt Q16513); experiment: Inhibition of PRK2 assessed as residual enzyme activity at 10 uM relative to untreated control
Procedure, shortened: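 Tris/HCl pH 7.5, EGTA, 2-mercaptoethanol buffer, 30 min, 21 °C, compound at 10 µM. Radioactive phosphate measured on P81 filters. Residual activity as % of uninhibited incubations, duplicates.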

[6] = target: Protein kinase C zeta type (Homo sapiens) (UniProt Q05513); experiment: Inhibition of PKCzeta assessed as residual enzyme activity at 10 uM relative to untreated control
Protein kinase C zeta type (Homo sapiens), sequence (Q05513 whole entry, looked up): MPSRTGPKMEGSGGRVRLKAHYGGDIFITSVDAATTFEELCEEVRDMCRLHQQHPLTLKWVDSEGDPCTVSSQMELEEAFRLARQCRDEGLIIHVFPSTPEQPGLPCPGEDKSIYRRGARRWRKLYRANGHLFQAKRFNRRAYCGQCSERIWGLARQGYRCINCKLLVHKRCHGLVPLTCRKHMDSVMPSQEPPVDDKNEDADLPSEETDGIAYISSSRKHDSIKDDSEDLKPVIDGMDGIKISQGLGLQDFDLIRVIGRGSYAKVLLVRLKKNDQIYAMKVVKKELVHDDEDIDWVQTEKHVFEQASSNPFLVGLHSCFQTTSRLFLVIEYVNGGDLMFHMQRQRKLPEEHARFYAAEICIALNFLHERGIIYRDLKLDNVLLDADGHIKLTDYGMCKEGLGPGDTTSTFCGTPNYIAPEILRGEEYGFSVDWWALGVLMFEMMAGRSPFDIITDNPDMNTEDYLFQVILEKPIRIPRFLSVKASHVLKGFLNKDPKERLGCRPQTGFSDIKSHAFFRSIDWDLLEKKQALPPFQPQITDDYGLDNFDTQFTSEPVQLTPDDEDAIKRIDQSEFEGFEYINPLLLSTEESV

[7] = target: Mitogen-activated protein kinase 10 (Homo sapiens) (UniProt P53779); experiment: Inhibition of JNK3 assessed as residual enzyme activity at 10 uM relative to untreated control
Mitogen-activated protein kinase 10 (Homo sapiens), sequence (P53779 whole entry): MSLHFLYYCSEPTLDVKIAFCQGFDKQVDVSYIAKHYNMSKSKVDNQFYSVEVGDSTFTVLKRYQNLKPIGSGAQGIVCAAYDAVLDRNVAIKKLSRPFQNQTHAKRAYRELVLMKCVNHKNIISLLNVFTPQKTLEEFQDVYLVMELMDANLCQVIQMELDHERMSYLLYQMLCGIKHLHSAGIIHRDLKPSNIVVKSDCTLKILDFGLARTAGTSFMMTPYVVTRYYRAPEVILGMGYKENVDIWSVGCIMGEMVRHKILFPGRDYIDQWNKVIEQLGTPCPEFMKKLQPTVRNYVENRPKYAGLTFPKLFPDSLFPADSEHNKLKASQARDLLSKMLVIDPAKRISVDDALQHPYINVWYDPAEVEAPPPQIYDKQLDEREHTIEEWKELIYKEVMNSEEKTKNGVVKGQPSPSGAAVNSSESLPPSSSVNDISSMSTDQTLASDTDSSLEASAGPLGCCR
Procedure, shortened: (§1)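 Assayed with [γ-33P]ATP at 50 µM and 10 mM Mg acetate in 50 mM Tris/HCl pH 7.5, 0.1 mM EGTA, 0.1% 2-mercaptoethanol, 30 min, 21 °C. Phosphoric acid stop, P81 filter capture. ERK2 and Lck are mouse; AMPK is rat. 10 µM compound; % activity remaining relative to control without inhibitor, duplicates.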

[8] = target: Serine/threonine-protein kinase pim-1 (Homo sapiens) (UniProt P11309); experiment: Inhibition of Pim-1 assessed as residual enzyme activity at 10 uM relative to untreated control
Serine/threonine-protein kinase pim-1 (Homo sapiens), sequence (P11309 whole entry, looked up): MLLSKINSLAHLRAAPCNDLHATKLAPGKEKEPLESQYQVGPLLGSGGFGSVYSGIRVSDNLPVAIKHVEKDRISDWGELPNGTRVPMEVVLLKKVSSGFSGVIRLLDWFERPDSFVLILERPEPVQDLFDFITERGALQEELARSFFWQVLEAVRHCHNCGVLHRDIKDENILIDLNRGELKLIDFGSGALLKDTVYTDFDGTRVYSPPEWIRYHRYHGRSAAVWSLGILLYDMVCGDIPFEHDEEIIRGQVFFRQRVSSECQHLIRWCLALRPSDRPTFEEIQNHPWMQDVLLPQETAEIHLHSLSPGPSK

[9] = target: Myosin light chain kinase, smooth muscle (Homo sapiens) (UniProt Q15746); experiment: Inhibition of smMLCK assessed as residual enzyme activity at 10 uM relative to untreated control
Myosin light chain kinase, smooth muscle (Homo sapiens), sequence (Q15746 whole entry): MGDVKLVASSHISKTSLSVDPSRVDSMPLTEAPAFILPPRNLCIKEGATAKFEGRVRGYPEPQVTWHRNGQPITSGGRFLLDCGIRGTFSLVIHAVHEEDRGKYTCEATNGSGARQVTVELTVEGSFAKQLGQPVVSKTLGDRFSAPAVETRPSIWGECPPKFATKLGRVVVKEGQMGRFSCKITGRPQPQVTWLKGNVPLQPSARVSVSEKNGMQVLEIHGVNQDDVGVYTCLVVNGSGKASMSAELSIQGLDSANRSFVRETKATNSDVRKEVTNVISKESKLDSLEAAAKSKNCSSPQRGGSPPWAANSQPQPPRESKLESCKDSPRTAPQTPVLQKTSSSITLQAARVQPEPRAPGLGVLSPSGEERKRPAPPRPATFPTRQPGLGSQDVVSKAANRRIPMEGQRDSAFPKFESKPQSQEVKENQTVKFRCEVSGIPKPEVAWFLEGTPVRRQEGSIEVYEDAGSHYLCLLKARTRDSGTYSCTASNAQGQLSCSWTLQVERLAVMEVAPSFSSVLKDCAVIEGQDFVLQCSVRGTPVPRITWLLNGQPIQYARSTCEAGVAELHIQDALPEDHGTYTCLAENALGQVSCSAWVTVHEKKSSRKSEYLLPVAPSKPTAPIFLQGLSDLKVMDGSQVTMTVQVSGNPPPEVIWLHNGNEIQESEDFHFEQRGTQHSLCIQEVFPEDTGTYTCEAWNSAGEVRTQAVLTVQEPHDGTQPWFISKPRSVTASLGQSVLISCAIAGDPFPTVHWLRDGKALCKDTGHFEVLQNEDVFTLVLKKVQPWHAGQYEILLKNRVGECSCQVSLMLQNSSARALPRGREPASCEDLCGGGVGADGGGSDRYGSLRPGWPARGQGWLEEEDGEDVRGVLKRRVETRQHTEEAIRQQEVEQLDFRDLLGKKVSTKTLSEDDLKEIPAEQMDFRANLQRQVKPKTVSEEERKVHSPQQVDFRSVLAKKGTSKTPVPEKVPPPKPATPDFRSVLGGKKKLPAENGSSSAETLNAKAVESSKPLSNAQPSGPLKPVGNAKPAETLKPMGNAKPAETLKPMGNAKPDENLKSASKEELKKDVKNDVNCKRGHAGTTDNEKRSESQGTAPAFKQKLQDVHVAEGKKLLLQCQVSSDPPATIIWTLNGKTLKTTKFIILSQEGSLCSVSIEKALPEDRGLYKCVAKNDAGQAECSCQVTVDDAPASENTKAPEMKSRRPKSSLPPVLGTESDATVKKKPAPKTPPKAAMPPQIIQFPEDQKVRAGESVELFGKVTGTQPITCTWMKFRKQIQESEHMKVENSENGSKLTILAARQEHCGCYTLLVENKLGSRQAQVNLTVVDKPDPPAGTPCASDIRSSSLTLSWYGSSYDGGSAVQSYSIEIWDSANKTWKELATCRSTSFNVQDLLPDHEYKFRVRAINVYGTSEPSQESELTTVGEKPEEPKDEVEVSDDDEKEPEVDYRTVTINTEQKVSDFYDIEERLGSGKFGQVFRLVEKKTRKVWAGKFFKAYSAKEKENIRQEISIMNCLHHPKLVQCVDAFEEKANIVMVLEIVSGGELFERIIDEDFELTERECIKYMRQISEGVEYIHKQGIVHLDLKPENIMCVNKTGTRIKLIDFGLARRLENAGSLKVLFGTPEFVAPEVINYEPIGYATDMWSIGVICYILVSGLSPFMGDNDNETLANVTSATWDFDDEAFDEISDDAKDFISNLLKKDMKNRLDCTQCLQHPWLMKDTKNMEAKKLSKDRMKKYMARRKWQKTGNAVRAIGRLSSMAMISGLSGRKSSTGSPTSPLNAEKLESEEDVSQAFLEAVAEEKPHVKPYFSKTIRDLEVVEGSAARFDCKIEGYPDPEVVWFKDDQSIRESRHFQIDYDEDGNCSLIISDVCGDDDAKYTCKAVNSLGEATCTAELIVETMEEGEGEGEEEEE

[10] = target: T2, Mitogen-activated protein kinase 15 (Homo sapiens) (UniProt Q8TD08); experiment: Inhibition of ERK8 assessed as residual enzyme activity at 10 uM relative to untreated control
T2 sequence (whole entry): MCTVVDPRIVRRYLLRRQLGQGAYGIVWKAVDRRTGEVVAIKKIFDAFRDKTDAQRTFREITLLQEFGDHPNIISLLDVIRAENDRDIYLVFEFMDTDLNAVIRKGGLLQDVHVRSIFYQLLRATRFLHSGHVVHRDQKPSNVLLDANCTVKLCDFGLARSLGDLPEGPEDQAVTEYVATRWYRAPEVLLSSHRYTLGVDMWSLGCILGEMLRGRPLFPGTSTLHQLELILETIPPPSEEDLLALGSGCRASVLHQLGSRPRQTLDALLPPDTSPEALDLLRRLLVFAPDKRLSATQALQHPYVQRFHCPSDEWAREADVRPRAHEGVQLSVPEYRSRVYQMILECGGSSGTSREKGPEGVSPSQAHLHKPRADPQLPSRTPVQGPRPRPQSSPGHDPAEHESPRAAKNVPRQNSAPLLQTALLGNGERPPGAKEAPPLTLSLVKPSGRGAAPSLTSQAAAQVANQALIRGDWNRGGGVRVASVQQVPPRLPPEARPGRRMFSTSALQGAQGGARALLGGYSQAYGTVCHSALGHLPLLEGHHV
Procedure, shortened: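 Radiometric filter-binding assay at 21 °C for 30 min. Mix: 50 mM Tris/HCl pH 7.5, 0.1 mM EGTA, 0.1% 2-mercaptoethanol, 10 mM Mg acetate and [γ-33P]ATP (800 cpm/pmol) at 5 µM. Stopped with orthophosphoric acid and spotted on P81. Compound at 10 µM; activity given as % remaining versus no-inhibitor control, duplicates. Kinases human full-length unless noted.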

[11] = target: Calcium/calmodulin-dependent protein kinase kinase 1 (Homo sapiens) (UniProt Q8N5S9); experiment: Inhibition of CAMKKalpha assessed as residual enzyme activity at 10 uM relative to untreated control
[12] = target: Ribosomal protein S6 kinase beta-1 (Homo sapiens) (UniProt P23443); experiment: Inhibition of S6K1 assessed as residual enzyme activity at 10 uM relative to untreated control
Ribosomal protein S6 kinase beta-1 (Homo sapiens), sequence (P23443 whole entry, looked up): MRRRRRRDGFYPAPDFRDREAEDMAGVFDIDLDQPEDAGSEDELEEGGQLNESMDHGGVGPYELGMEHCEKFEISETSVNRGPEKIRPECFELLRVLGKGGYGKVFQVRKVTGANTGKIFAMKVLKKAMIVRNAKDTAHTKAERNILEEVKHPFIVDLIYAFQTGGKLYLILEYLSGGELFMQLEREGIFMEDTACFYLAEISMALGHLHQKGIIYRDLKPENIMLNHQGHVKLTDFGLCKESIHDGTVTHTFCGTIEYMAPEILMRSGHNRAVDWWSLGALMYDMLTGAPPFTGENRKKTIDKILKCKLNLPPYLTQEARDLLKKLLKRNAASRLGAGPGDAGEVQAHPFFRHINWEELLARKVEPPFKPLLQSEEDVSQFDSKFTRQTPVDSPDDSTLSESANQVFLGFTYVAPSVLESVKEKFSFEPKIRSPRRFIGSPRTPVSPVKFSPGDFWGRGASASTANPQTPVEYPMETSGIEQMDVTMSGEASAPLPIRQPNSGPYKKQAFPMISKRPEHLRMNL
Procedure, shortened: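 Buffer Tris/HCl pH 7.5, EGTA and 2-mercaptoethanol. 30 min at 21 °C, compound at 10 µM. P81 filter read-out. Residual activity versus control, duplicates.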

[13] = target: Mitogen-activated protein kinase 14 (Homo sapiens) (UniProt Q16539); experiment: Inhibition of p38alpha assessed as residual enzyme activity at 10 uM relative to untreated control
Mitogen-activated protein kinase 14 (Homo sapiens), sequence (Q16539 whole entry): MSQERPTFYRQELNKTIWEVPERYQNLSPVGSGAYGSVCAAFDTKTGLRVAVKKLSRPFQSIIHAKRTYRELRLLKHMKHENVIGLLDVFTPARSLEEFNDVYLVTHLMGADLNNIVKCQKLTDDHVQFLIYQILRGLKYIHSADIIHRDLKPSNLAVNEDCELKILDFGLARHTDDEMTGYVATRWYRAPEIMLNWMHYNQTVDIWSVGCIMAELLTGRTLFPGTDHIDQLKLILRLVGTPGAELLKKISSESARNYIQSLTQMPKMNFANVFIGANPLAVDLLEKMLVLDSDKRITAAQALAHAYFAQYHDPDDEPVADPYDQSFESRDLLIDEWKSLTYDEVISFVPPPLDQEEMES
Procedure, shortened: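 p38γ and p38δ MAPK run at 5 µM [γ-33P]ATP, and p38α at 50 µM, each with 10 mM Mg acetate. Buffer 50 mM Tris/HCl pH 7.5, 0.1 mM EGTA, 0.1% 2-mercaptoethanol. 10 µM compound, 30 min at 21 °C. P81 filter capture. Residual activity relative to control, duplicates.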

[14] = target: MAP kinase-interacting serine/threonine-protein kinase 2 (Homo sapiens) (UniProt Q9HBH9); experiment: Inhibition of MNK2 assessed as residual enzyme activity at 10 uM relative to untreated control; procedure, shortened: as §1
MAP kinase-interacting serine/threonine-protein kinase 2 (Homo sapiens), sequence (Q9HBH9 whole entry, looked up): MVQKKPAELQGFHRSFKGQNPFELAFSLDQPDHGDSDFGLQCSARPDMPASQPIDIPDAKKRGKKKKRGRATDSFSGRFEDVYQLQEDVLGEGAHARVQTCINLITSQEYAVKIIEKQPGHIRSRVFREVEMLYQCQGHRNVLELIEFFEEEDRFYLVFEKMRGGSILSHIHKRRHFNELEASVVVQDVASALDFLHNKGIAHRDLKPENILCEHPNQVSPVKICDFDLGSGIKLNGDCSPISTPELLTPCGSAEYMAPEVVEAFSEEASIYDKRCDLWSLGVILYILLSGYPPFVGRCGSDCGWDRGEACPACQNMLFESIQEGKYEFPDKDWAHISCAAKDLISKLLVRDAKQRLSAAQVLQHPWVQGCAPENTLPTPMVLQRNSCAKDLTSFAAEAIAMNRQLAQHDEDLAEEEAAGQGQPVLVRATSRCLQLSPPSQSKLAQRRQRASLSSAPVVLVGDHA

Structure (SMILES)	Activity [1] [%]	Activity [2] [%]	Activity [3] [%]	Activity [4] [%]	Activity [5] [%]	Activity [6] [%]	Activity [7] [%]	Activity [8] [%]	Activity [9] [%]	Activity [10] [%]	Activity [11] [%]	Activity [12] [%]	Activity [13] [%]	Activity [14] [%]
c1ccc2c(c1)[nH]c1c2ccc2cc[nH]c21	123	111	90	99	95	91	108	20	86	55	76	89	108	95
O=Cc1c[nH]c2c1ccc1c3ccccc3[nH]c12	97	84	33	77	31	83	113	–	60	20	42	–	102	55
O=Cc1c[nH]c2ccc3c4ccccc4[nH]c3c12	101	95	88	78	101	91	96	79	91	112	90	82	108	109
c1ccc2c(c1)[nH]c1c3cc[nH]c3ccc21	112	103	71	107	84	87	111	53	82	47	92	87	115	103
